The results in this text go back to ChEMBL document CHEMBL3244297, “In vitro antiplaque properties of a series of alkyl bis(biguanides)” (1978).

Structures are written as SMILES.

Holding throughout (type): functional
The test system of test [1] is Actinomyces naeslundii. Kind of test: Antiplaque activity against Actinomyces naeslundii ATCC 12104 assessed as growth inhibition of adherent cells on saliva coated bovine tooth slabs. The procedure, abridged:
(§1)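 Tooth slabs were treated with the test agents at a series of molar concentrations. The value is the lowest molar concentration (M × 10⁴) that gave >90% inhibition of growth of adherent cells, based on triplicate sets.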

For test [2], the system named is Actinomyces naeslundii. Nature of the test: Antibacterial activity against Actinomyces naeslundii ATCC 12104 assessed as growth inhibition by tube dilution assay. The procedure, abridged: (§2)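 Standard tube dilution assay, modified so that adherent cells were dispersed before cell density was read spectrophotometrically at 540 nm. The value is the minimum inhibitory concentration, given in molar units.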

Test [3] deals with Actinomyces viscosus. Kind of test: Antibacterial activity against Actinomyces viscosus M-100-2000 assessed as growth inhibition by tube dilution assay. The procedure, abridged:
as §2

For test [4], the system named is Streptococcus mutans. Nature of the test: Antiplaque activity against wild type Streptococcus mutans 6715-13 assessed as growth inhibition of adherent cells on saliva coated bovine tooth slabs. The procedure, abridged:
as §1

For test [5], the system named is Streptococcus mutans. Nature of the test: Antibacterial activity against wild type Streptococcus mutans 6715-13 assessed as growth inhibition by tube dilution assay. A digest of the protocol: as §2
The test system of test [6] is Actinomyces viscosus. Nature of the test: Antiplaque activity against Actinomyces viscosus M-100-2000 assessed as growth inhibition of adherent cells on saliva coated bovine tooth slabs. The procedure, abridged: as §1

As to `CCCCCCCNC(=N)NC(=N)NCCCCCCCCNC(=N)NC(=N)NCCCCCCC.Cl`, the “MIC>90” value with Actinomyces naeslundii [1] was 0.5 ×10⁻⁴ M; in the test with Streptococcus mutans [4], over 10 ×10⁻⁴ M; with Actinomyces viscosus [6], over 10 ×10⁻⁴ M. For the same compound, the MIC with Actinomyces naeslundii [2], in the test on Actinomyces viscosus [3] and in the test on Streptococcus mutans [5] was 10 µM each time.
Regarding `CCCCCCCCCNC(=N)NC(=N)NCCCCNC(=N)NC(=N)NCCCCCCCCC.Cl`, the “MIC>90” value in the test on Actinomyces naeslundii [1] turned out to be 1 ×10⁻⁴ M; in the test with Streptococcus mutans [4], 70 ×10⁻⁴ M; in the test on Actinomyces viscosus [6] it was 10 ×10⁻⁴ M. In addition, the MIC worked out at 10 µM in the test on Actinomyces naeslundii [2], 10 µM in the test with Actinomyces viscosus [3] and 100 µM in the test with Streptococcus mutans [5].
`N=C(NCCCCCCNC(=N)NC(=N)Nc1ccc(Cl)cc1)NC(=N)Nc1ccc(Cl)cc1.O=C(O)[C@H](O)[C@@H](O)[C@H](O)[C@H](O)CO`: the “MIC>90” value is listed as over 100 ×10⁻⁴ M with Actinomyces naeslundii [1], 10 ×10⁻⁴ M with Streptococcus mutans [4] and over 10 ×10⁻⁴ M in the test with Actinomyces viscosus [6]. The MIC with Actinomyces naeslundii [2], in the test with Actinomyces viscosus [3] and with Streptococcus mutans [5] was 10 µM each time.
On to `CCCCCCNC(=N)NC(=N)NCCCCCCCCNC(=N)NC(=N)NCCCCCC.Cl`, for which the entries for the “MIC>90” value in the test on Actinomyces naeslundii [1], in the test with Streptococcus mutans [4] and in the test on Actinomyces viscosus [6] were 1 ×10⁻⁴ M, 3 ×10⁻⁴ M and over 10 ×10⁻⁴ M, respectively. Besides, the results for the MIC with Actinomyces naeslundii [2], in the test on Actinomyces viscosus [3] and in the test with Streptococcus mutans [5] were 10 µM, 1 µM and 10 µM, respectively.
Turning to `CCCCCC(CC)CNC(=N)NC(=N)NCCCCNC(=N)NC(=N)NCC(CC)CCCCC.Cl` (stereo not given), the “MIC>90” value with Actinomyces naeslundii [1] is reported as 0.5 ×10⁻⁴ M; with Streptococcus mutans [4], 100 ×10⁻⁴ M; in the test on Actinomyces viscosus [6] it was 10 ×10⁻⁴ M. The MIC with Actinomyces naeslundii [2], in the test on Actinomyces viscosus [3] and in the test on Streptococcus mutans [5] was 10 µM in each case.
Take `CCCCC(CC)CNC(=N)NC(=N)NCCCCCCNC(=N)NC(=N)NCC(CC)CCCC.Cl.Cl` (stereo not given) [ALEXIDINE DIHYDROCHLORIDE]: the “MIC>90” value is given as 5 ×10⁻⁴ M in the test on Actinomyces naeslundii [1], over 100 ×10⁻⁴ M with Streptococcus mutans [4] and 0.5 ×10⁻⁴ M in the test on Actinomyces viscosus [6]. The MIC in the test on Actinomyces naeslundii [2] is 10 µM; in the test with Actinomyces viscosus [3], 0.1 µM; in the test on Streptococcus mutans [5] it was 10 µM.
For `CCCCCCCNC(=N)NC(=N)NCCCCCCNC(=N)NC(=N)NCCCCCCC.Cl`, the results for the “MIC>90” value with Actinomyces naeslundii [1], in the test with Streptococcus mutans [4] and with Actinomyces viscosus [6] were 0.5 ×10⁻⁴ M, 50 ×10⁻⁴ M and over 10 ×10⁻⁴ M, respectively. Also, the MIC came out at 10 µM in the test on Actinomyces naeslundii [2], 1 µM with Actinomyces viscosus [3] and 10 µM in the test on Streptococcus mutans [5].
Regarding `CCCCCCNC(=N)NC(=N)NCCCCCCCCCCNC(=N)NC(=N)NCCCCCC.Cl`, the “MIC>90” value in the test on Actinomyces naeslundii [1] was 0.5 ×10⁻⁴ M; in the test with Streptococcus mutans [4], 10 ×10⁻⁴ M; with Actinomyces viscosus [6] it was over 10 ×10⁻⁴ M. In addition, the minimum inhibitory concentration (MIC) in the test with Actinomyces naeslundii [2], with Actinomyces viscosus [3] and in the test on Streptococcus mutans [5] was 10 µM throughout.
As for `CCCCCCNC(=N)NC(=N)NCCCCCCNC(=N)NC(=N)NCCCCCC.Cl`, the “MIC>90” value is recorded as 0.8 ×10⁻⁴ M with Actinomyces naeslundii [1], 100 ×10⁻⁴ M in the test on Streptococcus mutans [4] and 0.8 ×10⁻⁴ M in the test on Actinomyces viscosus [6]. The results for the MIC with Actinomyces naeslundii [2], in the test with Actinomyces viscosus [3] and with Streptococcus mutans [5] were 10 µM, 1 µM and 10 µM, respectively.
As for `CCCCCCCCNC(=N)NC(=N)NCCCCCCNC(=N)NC(=N)NCCCCCCCC.Cl`, the “MIC>90” value in the test on Actinomyces naeslundii [1] was 0.5 ×10⁻⁴ M; with Streptococcus mutans [4] it was 8 ×10⁻⁴ M; with Actinomyces viscosus [6], 5 ×10⁻⁴ M. The MIC in the test with Actinomyces naeslundii [2], in the test on Actinomyces viscosus [3] and in the test on Streptococcus mutans [5] was 10 µM throughout.

The term MIC denotes the lowest concentration that inhibits growth of the organism.
